Experimental data from ChEMBL document CHEMBL5058577, “EUbOPEN Chemogenomics Library 2 (Multiplex)” (2022).

Test system: Fibroblast
Assay: Multiplex assay against human fibroblast
Type: toxicity, cell-based
Procedure, shortened: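 Values for tubulin, mitochondrial-mass and membrane-permeability phenotypes are per cents of cells with healthy nuclei. These cells were identified by CellPathfinder machine-learning gating of live cells that had been stained at seeding with Hoechst33342, BioTracker Green Microtubule Cytoskeleton Dye, MitoTracker Red and Annexin V Alexa Fluor 680 and imaged on a CQ1 microscope at 37°C and 5% CO2 after compound addition. The gating first set Hoechst high-intensity objects apart from normal cells, then split normal cells into healthy, pyknosed or fragmented nuclei, and pyknosed cells into mitotic or apoptotic.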

[1] = 12 h, 1 µM, compound concentration 1 uM, replicate 1
[2] = 12 h, 1 µM, compound concentration 1 uM, replicate 2
[3] = 12 h, 10 µM, compound concentration 10 uM, replicate 1
[4] = 12 h, 10 µM, compound concentration 10 uM, replicate 2
[5] = 24 h, 1 µM, compound concentration 1 uM, replicate 1
[6] = 24 h, 1 µM, compound concentration 1 uM, replicate 2
[7] = 24 h, 10 µM, compound concentration 10 uM, replicate 1
[8] = 24 h, 10 µM, compound concentration 10 uM, replicate 2
[9] = 48 h, 1 µM, compound concentration 1 uM, replicate 1
[10] = 48 h, 1 µM, compound concentration 1 uM, replicate 2
[11] = 48 h, 10 µM, compound concentration 10 uM, replicate 1
[12] = 48 h, 10 µM, compound concentration 10 uM, replicate 2

## O=C(O)Cc1ccccc1Nc1c(Cl)cccc1Cl [DICLOFENAC]
[1]
  Population Apoptotic (%): 43%
  Population Fragmented Nuclei (%): 14%
  Population Healthy Nuclei (%): 67%
  Population Hoechst High Intensity Objects (%): 0%
  Population Membrane Permeable-Phenotype (%): 1%
  Population Mitochondria Different-Phenotype (%): 6%
  Population Mitotic Cells (%): 56%
  Population Normal (%): 99%
  Population Pyknosed Nuclei (%): 17%
  Population Tubulin-Different-Phenotype (%): 25%
[2]
  Population Apoptotic (%): 33%
  Population Fragmented Nuclei (%): 25%
  Population Healthy Nuclei (%): 49%
  Population Hoechst High Intensity Objects (%): 2%
  Population Membrane Permeable-Phenotype (%): 7%
  Population Mitotic Cells (%): 66%
  Population Normal (%): 97%
  Population Pyknosed Nuclei (%): 25%
  Population Tubulin-Different-Phenotype (%): 49%
[3]
  Population Apoptotic (%): 32%
  Population Fragmented Nuclei (%): 14%
  Population Healthy Nuclei (%): 68%
  Population Hoechst High Intensity Objects (%): 0%
  Population Membrane Permeable-Phenotype (%): 0%
  Population Mitochondria Different-Phenotype (%): 5%
  Population Mitotic Cells (%): 68%
  Population Normal (%): 99%
  Population Pyknosed Nuclei (%): 17%
  Population Tubulin-Different-Phenotype (%): 24%
[4]
  Population Apoptotic (%): 38%
  Population Fragmented Nuclei (%): 36%
  Population Healthy Nuclei (%): 46%
  Population Hoechst High Intensity Objects (%): 6%
  Population Membrane Permeable-Phenotype (%): 16%
  Population Mitochondria Different-Phenotype (%): 8%
  Population Mitotic Cells (%): 61%
  Population Normal (%): 93%
  Population Tubulin-Different-Phenotype (%): 54%
[5]
  Population Apoptotic (%): 52%
  Population Fragmented Nuclei (%): 15%
  Population Healthy Nuclei (%): 66%
  Population Hoechst High Intensity Objects (%): 2%
  Population Membrane Permeable-Phenotype (%): 0%
  Population Mitochondria Different-Phenotype (%): 4%
  Population Mitotic Cells (%): 47%
  Population Normal (%): 97%
  Population Pyknosed Nuclei (%): 17%
  Population Tubulin-Different-Phenotype (%): 29%
[6]
  Population Apoptotic (%): 35%
  Population Fragmented Nuclei (%): 28%
  Population Healthy Nuclei (%): 49%
  Population Hoechst High Intensity Objects (%): 3%
  Population Membrane Permeable-Phenotype (%): 12%
  Population Mitochondria Different-Phenotype (%): 6%
  Population Mitotic Cells (%): 64%
  Population Normal (%): 96%
  Population Pyknosed Nuclei (%): 21%
  Population Tubulin-Different-Phenotype (%): 50%
[7]
  Population Apoptotic (%): 30%
  Population Fragmented Nuclei (%): 16%
  Population Healthy Nuclei (%): 68%
  Population Hoechst High Intensity Objects (%): 5%
  Population Membrane Permeable-Phenotype (%): 0%
  Population Mitochondria Different-Phenotype (%): 5%
  Population Mitotic Cells (%): 69%
  Population Normal (%): 94%
  Population Pyknosed Nuclei (%): 15%
  Population Tubulin-Different-Phenotype (%): 19%
[8]
  Population Apoptotic (%): 50%
  Population Fragmented Nuclei (%): 31%
  Population Healthy Nuclei (%): 50%
  Population Hoechst High Intensity Objects (%): 2%
  Population Membrane Permeable-Phenotype (%): 8%
  Population Mitochondria Different-Phenotype (%): 10%
  Population Mitotic Cells (%): 50%
  Population Normal (%): 97%
  Population Pyknosed Nuclei (%): 18%
  Population Tubulin-Different-Phenotype (%): 55%
[9]
  Population Apoptotic (%): 85%
  Population Fragmented Nuclei (%): 21%
  Population Healthy Nuclei (%): 61%
  Population Hoechst High Intensity Objects (%): 3%
  Population Membrane Permeable-Phenotype (%): 4%
  Population Mitochondria Different-Phenotype (%): 4%
  Population Mitotic Cells (%): 15%
  Population Normal (%): 96%
  Population Pyknosed Nuclei (%): 16%
  Population Tubulin-Different-Phenotype (%): 24%
[10]
  Population Apoptotic (%): 57%
  Population Fragmented Nuclei (%): 36%
  Population Healthy Nuclei (%): 53%
  Population Hoechst High Intensity Objects (%): 5%
  Population Mitotic Cells (%): 42%
  Population Normal (%): 94%
  Population Pyknosed Nuclei (%): 10%
  Population Tubulin-Different-Phenotype (%): 44%
[11]
  Population Apoptotic (%): 73%
  Population Fragmented Nuclei (%): 22%
  Population Healthy Nuclei (%): 65%
  Population Hoechst High Intensity Objects (%): 3%
  Population Membrane Permeable-Phenotype (%): 0%
  Population Mitochondria Different-Phenotype (%): 3%
  Population Mitotic Cells (%): 26%
  Population Normal (%): 96%
  Population Pyknosed Nuclei (%): 12%
  Population Tubulin-Different-Phenotype (%): 28%
[12]
  Population Apoptotic (%): 30%
  Population Fragmented Nuclei (%): 35%
  Population Healthy Nuclei (%): 50%
  Population Membrane Permeable-Phenotype (%): 4%
  Population Mitochondria Different-Phenotype (%): 6%
  Population Mitotic Cells (%): 69%
  Population Pyknosed Nuclei (%): 14%
  Population Tubulin-Different-Phenotype (%): 53%
